Cav32 inh: human Cav3.2 channel inhibition, primary screen | Cav3.2-expressing cells, Fluo-4 calcium fluorescence FDSS; hits give low values | B-score at 10 µM | hit rate 4% among 100,000 | AID 449739;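 active = single-dose well whose peak fluorescence ratio is a statistical outlier from its plate by either plate-standardised score or position-corrected B-score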
CYP2C9 inh: human CYP2C9 inhibition; inhibition, % at 5 µM; hit rate 20% among 96,000; CYP2C9 Supersomes, luciferin-H conversion, luminescence; P11712;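 active = blocking of liver enzyme CYP2C9 beyond about 50% at 5 µM, limit read from the data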
Target sequence (P11712 whole entry, looked up): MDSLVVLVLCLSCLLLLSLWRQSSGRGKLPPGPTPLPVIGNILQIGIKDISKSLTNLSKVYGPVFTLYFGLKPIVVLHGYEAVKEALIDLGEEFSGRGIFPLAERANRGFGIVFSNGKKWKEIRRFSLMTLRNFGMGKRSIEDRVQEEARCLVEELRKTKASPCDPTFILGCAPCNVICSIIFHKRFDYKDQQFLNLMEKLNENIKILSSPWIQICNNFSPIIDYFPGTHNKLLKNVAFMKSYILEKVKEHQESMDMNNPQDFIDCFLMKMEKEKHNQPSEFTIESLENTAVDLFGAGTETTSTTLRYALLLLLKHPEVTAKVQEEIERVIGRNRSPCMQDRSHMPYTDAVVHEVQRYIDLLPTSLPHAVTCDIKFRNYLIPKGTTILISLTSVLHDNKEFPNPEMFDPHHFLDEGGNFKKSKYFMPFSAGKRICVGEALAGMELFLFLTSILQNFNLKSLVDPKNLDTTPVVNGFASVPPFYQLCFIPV
CYP2C19 inhib: human CYP2C19 inhibition; hit rate 21% among 96,000; inhibition, % at 5 µM; AID 778; CYP2C19 Supersomes, luciferin-H EGE luminescence, 30 min;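 active = CYP2C19 inhibition above a set limit at 5 µM in the primary screen, cut at about 50% in these data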
CYP2C19 activ: activators of human cytochrome P450 2C19 | P33261 | recombinant CYP2C19, luciferin-H EGE luminescence; hits give high values; 0 = fully inhibited enzyme, 1 = untreated enzyme | activation factor at 5 µM | 96,000 tested, under 10 active | AID 1025;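 active = activation factor of at least 2 at 5 µM in the primary screen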
Rev-RRE block: HIV Rev-RRE protein-RNA interaction inhibition | AID 704 | hit rate 0.79% among 97,000 | inhibition, % at 8 µM | P05866 | Rev peptide-RRE RNA binding, FRET;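 active = inhibition above the screen-wide mean plus 3 SD, cut at about 35% in these data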
Target sequence (P05866 whole entry, looked up): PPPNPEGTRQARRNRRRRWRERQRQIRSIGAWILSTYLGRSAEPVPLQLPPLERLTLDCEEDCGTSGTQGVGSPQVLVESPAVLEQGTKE
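Material: labelled RRE RNA duplex and labelled Rev peptide / Buffer or medium: HEPES pH 7.5 salt buffer with EDTA / Compound dosing: single point, 8 µM final nominal compound concentration / Benchmarks: DMSO low control, neomycin B high control / Timing: 5 min preincubation and 15 min binding, 25 °C / Technique: FRET fluorescence readout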
CYP2C9 act: increases human cytochrome P450 2C9 activity; P11712; activation factor at 5 µM; AID 1024; recombinant CYP2C9, luciferin-H conversion, luminescence; hits give high values; factor 1 = untreated enzyme, 0 = blocked; hit rate 1.4% among 96,000;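 active = activation factor of 2 or more for CYP2C9 at a 5 µM dose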
Hits are given with their value. This is a sample that favours compounds with a hit; in the whole collection about 27% have one here.

For Cc1ccc(S(=O)(=O)N(CC(O)CN(C)C)c2ccccc2)cc1 (stereo not given) the results were Cav32 inh inactive, CYP2C9 inh inactive, CYP2C19 inhib inactive, CYP2C19 activ inactive, Rev-RRE block inactive and CYP2C9 act inactive.
Screening CCOc1ccccc1NC(=O)c1ccoc1C returned Cav32 inh inactive, CYP2C9 inh inactive, CYP2C19 inhib inactive, CYP2C19 activ inactive, Rev-RRE block inactive and CYP2C9 act inactive.
For CCCCN(CC)S(=O)(=O)c1ccccc1 the results were Cav32 inh inactive, CYP2C9 inh inactive, CYP2C19 inhib 81, CYP2C19 activ inactive, Rev-RRE block inactive and CYP2C9 act inactive.
`Cc1noc(C)c1C(=O)OCC(=O)c1cc(C)n(Cc2ccccc2Cl)c1C` gave Cav32 inh inactive, CYP2C9 inh 87, CYP2C19 inhib 90, CYP2C19 activ inactive, Rev-RRE block inactive and CYP2C9 act inactive.
`CN(Cc1ccccc1)S(=O)(=O)c1ccc(NS(C)(=O)=O)cc1` gave Cav32 inh inactive, CYP2C9 inh inactive, CYP2C19 inhib inactive, CYP2C19 activ inactive, Rev-RRE block inactive and CYP2C9 act inactive.
For Cc1ccc2nc(NC(=O)CNS(=O)(=O)c3ccc(Br)s3)sc2c1 the results were Cav32 inh inactive, CYP2C9 inh 63, CYP2C19 inhib inactive, CYP2C19 activ inactive, Rev-RRE block inactive and CYP2C9 act inactive.
O=C(Cn1c(-c2cscn2)nc2ccccc21)Nc1ccccc1F was read as Cav32 inh inactive, CYP2C9 inh inactive, CYP2C19 inhib inactive, CYP2C19 activ inactive, Rev-RRE block inactive and CYP2C9 act inactive.
Screening CCOC(=O)c1nnn(-c2nc(N3CCCC3)nc(N3CCCC3)n2)c1-c1ccccc1 returned CYP2C9 inh inactive, CYP2C19 inhib 51.0, CYP2C19 activ inactive, Rev-RRE block inactive and CYP2C9 act inactive.
`Cn1c(/C(C#N)=C(\O)COc2ccc3ccccc3c2)nc2ccccc21` gave Cav32 inh inactive, CYP2C9 inh inactive, CYP2C19 inhib inactive, CYP2C19 activ inactive and CYP2C9 act inactive.
Screening CCOC(=O)N1CCN(S(=O)(=O)c2cc(-c3nn4c(C)nnc4c4ccccc34)ccc2C)CC1 returned Cav32 inh inactive, CYP2C9 inh 80.1, CYP2C19 inhib 56.1, CYP2C19 activ inactive, Rev-RRE block inactive and CYP2C9 act inactive.
For COC(=O)c1cc(OC)c(OC)cc1NC(=O)CCCCCN1C(=O)CCC1=O the results were Cav32 inh inactive, CYP2C9 inh inactive, CYP2C19 inhib 62, CYP2C19 activ inactive, Rev-RRE block inactive and CYP2C9 act inactive.
`CN(C)C(/C=C/Nc1ccc(C#N)cc1)=C(C#N)C#N` gave Cav32 inh inactive, CYP2C9 inh inactive, CYP2C19 inhib 58, CYP2C19 activ inactive, Rev-RRE block inactive and CYP2C9 act inactive.
`CCCOc1cc(C)c(Cl)cc1S(=O)(=O)N(CC)CC` gave Cav32 inh -3.8 and Rev-RRE block inactive.
Screening C=CCNC(=O)c1cccn1-c1ccsc1C(=O)OC returned Cav32 inh inactive, CYP2C9 inh inactive, CYP2C19 inhib inactive, CYP2C19 activ inactive, Rev-RRE block inactive and CYP2C9 act inactive.
CCCCC(c1nnnn1CC1CCCO1)N1CCN(c2cccc(C)c2C)CC1 (stereo not given) was read as Cav32 inh -5.85, CYP2C9 inh inactive, CYP2C19 inhib inactive, CYP2C19 activ inactive, Rev-RRE block inactive and CYP2C9 act inactive.
COc1ccc(N(C(=O)Nc2ccc(Cl)cc2)C2=NCCC2)cc1 was read as Cav32 inh inactive, CYP2C9 inh 53.9, CYP2C19 inhib inactive, CYP2C19 activ inactive, Rev-RRE block inactive and CYP2C9 act inactive.
For Cc1ccc(C)c(N2CCN(C(=O)c3cc4ccccc4oc3=O)CC2)c1 the results were Cav32 inh inactive, CYP2C9 inh inactive, CYP2C19 inhib inactive, CYP2C19 activ inactive, Rev-RRE block inactive and CYP2C9 act inactive.
Screening O=C(NCCc1c[nH]c2ccccc12)C(=O)Nc1ccccc1 returned Cav32 inh inactive.
For CC1CCCC(C)N1C(=O)c1cccc2c1-c1ccccc1/C2=N/O (stereo not given) the results were Cav32 inh -6.4 and Rev-RRE block inactive.
`COC(=O)/C(=C(/F)SCC(C)=O)C(F)(F)F` gave Cav32 inh inactive, CYP2C9 inh 69, CYP2C19 inhib inactive, CYP2C19 activ inactive, Rev-RRE block inactive and CYP2C9 act inactive.
For O=c1c2ccccc2n2nnnc2n1-c1ccccc1 the results were CYP2C9 inh inactive, CYP2C19 inhib inactive, CYP2C19 activ inactive, Rev-RRE block inactive and CYP2C9 act inactive.
For CN(C1CCCCC1)S(=O)(=O)c1ccc(NC(=O)c2ccco2)cc1 the results were Cav32 inh inactive, CYP2C9 inh inactive, CYP2C19 inhib inactive, CYP2C19 activ inactive, Rev-RRE block inactive and CYP2C9 act inactive.
Screening Cc1cc(N)n2ncc(-c3ccccc3)c2n1 returned Cav32 inh inactive, CYP2C9 inh inactive, CYP2C19 inhib inactive, CYP2C19 activ inactive, Rev-RRE block inactive and CYP2C9 act inactive.
Screening O=C1c2ccccc2C(=O)N1SC1CCCCC1 returned Cav32 inh inactive, CYP2C9 inh 82, CYP2C19 inhib inactive, CYP2C19 activ inactive, Rev-RRE block inactive and CYP2C9 act inactive.
Screening Cn1c(=O)oc2cc(S(=O)(=O)NC3CCCc4ccccc43)ccc21 (stereo not given) returned Cav32 inh inactive, CYP2C9 inh inactive, CYP2C19 inhib inactive, CYP2C19 activ inactive, Rev-RRE block inactive and CYP2C9 act inactive.
Cc1ccc(CN2C(=O)/C(=C3\SC(N4CCOCC4)=NC3=O)c3cc(Br)ccc32)cc1 was read as CYP2C9 inh inactive, CYP2C19 inhib inactive, CYP2C19 activ inactive and CYP2C9 act inactive.
For CCOC(=O)c1cccc(NC(=O)C2CCCN(S(=O)(=O)c3c(C)n[nH]c3C)C2)c1 (stereo not given) the results were Cav32 inh inactive, CYP2C9 inh 87.8, CYP2C19 inhib 66.1, CYP2C19 activ inactive, Rev-RRE block inactive and CYP2C9 act inactive.
Screening COC(=O)c1ccc2c(=O)n(CCCCCC(=O)NCc3ccccn3)c(=O)[nH]c2c1 returned Cav32 inh inactive, CYP2C9 inh inactive, CYP2C19 inhib inactive, CYP2C19 activ inactive, Rev-RRE block inactive and CYP2C9 act inactive.
For COc1ccc2nc(SCC(=O)Nc3ccccc3C#N)[nH]c2c1 the results were Cav32 inh inactive, CYP2C9 inh 67, CYP2C19 inhib inactive, CYP2C19 activ inactive, Rev-RRE block inactive and CYP2C9 act inactive.
Screening Cc1nc(CC(=O)c2c(C)cc(O)cc2O)cs1 returned Cav32 inh inactive, CYP2C9 inh inactive, CYP2C19 inhib inactive, CYP2C19 activ inactive, Rev-RRE block inactive and CYP2C9 act inactive.

Assay outcomes deposited in PubChem BioAssay by several laboratories.
